Compound activity as filed in PubChem.
CHO parental Ca: signal in parental CHO cells, OX1R antagonist counter-screen; parental CHO-K1, ATP-induced calcium, Fluo-8 fluorescence; inhibition, % at 5.6 µM; 0.63% of 330,000 active;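 active means inhibition above that plate's mean sample inhibition plus 3 SD, cut at about 26% in these data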;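 further: 0% = ATP-challenged DMSO wells and 100% = DMSO wells without ATP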
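Test system: parental CHO cells; detection: calcium-sensitive Fluo-8 fluorescence; evaluation: percent inhibition of calcium signal; also added: ATP as calcium-mobilizing challenge; repeats: one well per compound; control set: ATP-challenged DMSO wells low, unchallenged DMSO wells high; compound: single nominal dose of 5.6 µM per compound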
MPTP block: permeability transition pore inhibition; isolated mouse mitochondria, Ca2+ swelling absorbance, 30 min; 1.4% of 360,000 active; inhibition, % at 10 µM; AID 602449;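 active means inhibition of 50% or more, scaled per plate between neutral and stimulator controls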;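 further: 0% = DMSO wells given calcium and 100% = 1 mM EGTA wells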
GPR7 antag: blocks human GPR7 receptor signaling; GPR7-expressing cells, fluorescence antagonist assay; inhibition, % at 4.4 µM; 1.1% of 290,000 active; AID 1861; in the data active means inhibition above about 16%, passing the limit was not always enough;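 further: cells stimulated with the agonist NPW; 0% = agonist with vehicle and 100% = vehicle without agonist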
Target sequence (P48145 whole entry, looked up): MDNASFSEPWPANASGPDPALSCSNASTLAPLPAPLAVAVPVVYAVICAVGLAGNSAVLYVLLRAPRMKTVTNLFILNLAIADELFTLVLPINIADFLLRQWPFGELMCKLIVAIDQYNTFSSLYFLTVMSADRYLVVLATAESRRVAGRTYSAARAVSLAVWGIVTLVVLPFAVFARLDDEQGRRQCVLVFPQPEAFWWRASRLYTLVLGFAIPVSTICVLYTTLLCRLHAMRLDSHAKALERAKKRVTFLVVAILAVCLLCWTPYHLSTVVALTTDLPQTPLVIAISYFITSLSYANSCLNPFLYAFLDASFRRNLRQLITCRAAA
OX1R antag-1: antagonists of human orexin 1 receptor (OX1R); O43613; OX1R-expressing cells, FRET antagonist read-out; inhibition, % at 6.6 µM; 1.8% of 330,000 active; AID 485270; in the data active means inhibition mostly above about 38%, no sharp cut-off; inactive means mostly below about 40%;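 further: 0% = agonist challenge alone and 100% = reference antagonist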
OX1R antag-2: antagonists of human orexin 1 receptor; AID 434989; O43613; inhibition, % at 5 µM; CHO/OX1R cells, Fluo-8 calcium fluorescence, orexin A; 0.43% of 330,000 active;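 active means inhibition above its plate's threshold, mean inhibition of all tested compounds on the plate plus 3 SD, cut at about 37% in these data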;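 further: 0% = orexin A challenge wells and 100% = SB-334867-A antagonist wells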
MPTP counter: membrane potential counter-screen of mitochondrial pore inhibitors; shares compounds with MPTP block; isolated mitochondria, Rhodamine 123 fluorescence; inhibition, % at 10 µM; 78% of 5,000 active; in the data active means inhibition above about 22%;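 further: 0% = DMSO vehicle and 100% = positive control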
MPTP abs DR: MPTP inhibition, dose response swelling confirmation | shares compounds with MPTP block | isolated mitochondria swelling, absorbance | IC50, µM | 58% of 780 active | AID 651561; in the data active means IC50 below about 20 µM
MPTP counter DR: active in counter-screen for permeability transition pore inhibitors | IC50, µM | shares compounds with MPTP block | 49% of 780 active | isolated mitochondria counterscreen, fluorescence read-out; in the data active means IC50 below about 80 µM
* hit, by the source's call; nt = no result given. The list is not random: actives were taken first. Their share in the collection is about 3.8%.

SMILES	CHO parental Ca	MPTP block	GPR7 antag	OX1R antag-1	OX1R antag-2	MPTP counter	others
O=C(NCC(c1cccs1)N1CCOCC1)c1ccccc1NS(=O)(=O)c1ccc(Cl)c([N+](=O)[O-])c1 (configuration not stated)	-4.4	80.0*	-0.5	44.9*	-5.6	76.9*
CC(=O)c1sc(NC(=O)C=C(C)C)nc1C	-1.9	0.3	2.5	16.6	-8.6	nt
Cc1cc(N=Nc2ccccc2C(=O)O)c(C)c(C)c1O	6.0	55.9*	-5.4	49.8*	-3.0	36.2*
O=C(Nc1nc(-c2cccs2)cs1)c1ccc(Cl)cc1	-31.3	0.2	-11.9	50.4	-20.5	nt
CCCCCn1c(N)c(-c2nc3ccccc3s2)c2c([N+](=O)[O-])nn(CC)c(=O)c21	-14.2	96.6*	-4.6	9.6	-6.4	2.1	MPTP abs DR=11*;MPTP counter DR=<2.5*
CN(/N=C/c1cc(Cl)cc(Cl)c1O)C(=S)NC(C)(C)C	-13.2	85.1*	-15.7	9.7	-17.2	74.7*
Cc1cccc(NC(=O)c2c([N+](=O)[O-])c(C(C)(C)C)nn2C)c1	-16.9	3.0	-1.5	35.0	-34.9	nt
O=C(N/N=C/c1ccc(Sc2ccccn2)o1)c1cc2ccccc2cc1O	-9.1	67.8*	-6.5	0.9	-16.1	35.0*
CCCc1c(-c2ccc(Cl)cc2)ncn1Cc1cccc(-c2ccccc2)c1	nt	1.0	nt	nt	nt	nt
CCCCCC[n+]1ccccc1/C=C/c1ccc(N(C)C)cc1	nt	57.7*	nt	nt	nt	102.6*
O=C(Nc1ccc(Cl)c(Cl)c1)Nc1ccc(Br)cc1F	35.5*	99.8*	-3.4	49.8	31.8	73.9*
O=C(NCc1cccs1)c1cccn2c(=O)c3sccc3nc12	-19.2	1.7	-1.8	19.6	-10.0	nt
CC1CCc2c(sc(NC(=O)CSc3ncn[nH]3)c2C#N)C1 (configuration not stated)	-16.6	51.6*	0.2	0.8	-12.2	26.0*
CCCn1c(CN2CCN(c3cccc(Cl)c3)CC2)nc2c1c(=O)n(C)c(=O)n2C	33.5*	77.7*	-2.9	21.2	-25.3	79.6*
COc1ccc(OC)c(S(=O)(=O)N2CCCC(C(=O)NC3CC3)C2)c1 (configuration not stated)	nt	0.1	nt	nt	nt	nt
COC(=O)C1=C(C(=O)OC)C(C(=O)OC)N2C=CC=CC2=C1C(=O)OC (configuration not stated)	nt	-1.3	nt	nt	nt	nt
CCCCOC(=O)Cn1c(=O)n(CC(=O)OCCCC)c2ccccc21	-8.4	-1.5	-1.9	30.8	-23.4	nt
CCC(C)NCC(=O)Nc1ccc(-c2nc3cc(NC(=O)CNC(C)CC)ccc3o2)cc1 (configuration not stated)	-5.2	73.5*	-1.4	14.6	-2.7	-4.7	MPTP abs DR=16.4*;MPTP counter DR=35.8*
Cc1ccc(C(=O)Nc2ncccc2C)o1	nt	-0.1	nt	nt	nt	nt
CN(Cc1ccc(OCC(O)CN2CCCCC2)cc1)Cc1ccnc2ccccc12 (configuration not stated)	nt	94.6*	-11.5	nt	nt	106.0*
N#CC(/C(=N/S(=O)(=O)c1cccs1)c1ccccc1)c1nc2ccccc2[nH]1 (configuration not stated)	-12.1	66.0*	4.0	43.1*	-17.8	71.9*
CCCCn1nnnc1C(c1cc2ccccc2o1)N(C)CCc1ccccc1 (configuration not stated)	nt	1.3	nt	nt	nt	nt
S=C(NCCc1ccc(Cl)cc1)Nc1ccc(Cl)cc1Cl	15.5	86.3*	-0.9	59.2	6.5	86.2*
Cc1cc(NC(=O)CCSc2ccccc2)ccc1Br	-11.4	96.7*	-14.4	35.9	-6.9	84.0*
CC(=O)N1CCN(c2ccc(S(=O)(=O)NCCN(C(C)C)C(C)C)cc2[N+](=O)[O-])CC1	-5.5	-1.4	-6.2	43.5	2.8	nt
SMILES	CHO parental Ca	MPTP block	GPR7 antag	OX1R antag-1	OX1R antag-2	MPTP counter	others
CC(C)(CNC(=O)CC1C(=O)NCCN1Cc1cccc(F)c1F)N1CCOCC1 (configuration not stated)	-0.8	0.5	-10.7	-6.7	-10.1	nt
O=C(c1cc(COc2cccc3cnccc23)on1)N1CCCC(CCCO)C1 (configuration not stated)	59.1*	91.3*	13.4	50.9	25.8	83.1*
O=C(C1CCCC1)N1CCN(S(=O)(=O)c2cccc(Cl)c2Cl)CC1	-12.6	0.2	-3.0	4.2	-31.2	nt
Cc1cc(=O)[nH]c(N/N=C/c2c[nH]c3ccccc23)n1	7.4	-0.4	-7.6	3.1	-6.8	nt
Cc1ccc(C(OCC(O)CNC(C)c2ccccc2)c2ccccc2)cc1 (configuration not stated)	-13.8	80.4*	8.8	16.4	-27.3	-1.5	MPTP abs DR=7.07*;MPTP counter DR=23.2*
C#CCOc1coc(COC(=O)c2ccccc2)cc1=O	-0.5	1.6	-5.7	-5.6	-17.1	nt
CC1(C(=O)NS(=O)(=O)C2CC2)CCCN(C(=O)c2ccccc2OC(F)(F)F)C1 (configuration not stated)	nt	2.9	nt	nt	nt	nt
CCOC(=O)C1(Cc2ccc(OC)cc2)CCN(S(C)(=O)=O)CC1	-7.1	-2.6	-2.2	16.4	-16.1	nt
Cc1ccc(C)c(OCCC(=O)NCCc2ccc(S(N)(=O)=O)cc2)c1	-7.2	0.8	-3.3	10.3	-10.0	nt
O=C(/C=C/[C@H]1O[C@@H](n2ccc(=O)[nH]c2=O)[C@H](O)[C@@H]1O)N1CCN(Cc2ccc(F)cc2)CC1	nt	0.4	nt	nt	nt	nt
CCCOc1ccc(N2C(=O)CC(N3CCN(c4ccccc4F)CC3)C2=O)cc1 (configuration not stated)	-8.8	0.5	-7.4	7.4	-28.7	nt
N#Cc1cc(NC(=O)c2ccc(Cl)cc2)ccc1Sc1ccccc1	nt	73.1*	nt	nt	nt	96.3*
Clc1ccc2[nH]cc(-c3nnnn3-c3ccc4ccccc4c3)c2c1	56.7*	83.7*	24.2	53.5	30.2	77.4*
CCOc1ccc(NC(=O)CN2C(=O)COc3ccccc32)cc1	-7.2	-0.5	1.0	9.1	-5.3	nt
Cc1ccc(OC(C)C(=O)N=Nc2c(O)[nH]c3ccc([N+](=O)[O-])cc23)cc1 (configuration not stated)	-20.7	72.7*	-7.3	33.2	-3.1	68.0*
NC(=S)n1[nH]c(-c2ccc([N+](=O)[O-])cc2)c(N=Nc2cccc([N+](=O)[O-])c2)c1=O	nt	107.6*	-5.0	nt	nt	75.9*
CCOC(=O)C(=O)NN=C(c1ccccc1)c1ccccc1	-14.8	1.4	-14.3	0.5	-16.6	nt
CC(Cc1cccs1)NC(=O)Nc1cccc(Cl)c1 (configuration not stated)	2.8	87.3*	3.4	27.0	-10.7	86.2*
CN(C)Cc1c(C(=O)N/N=C/c2cccc(OCc3c(F)cccc3Cl)c2)nnn1-c1nonc1N	-4.9	60.9*	2.6	8.9	16.9	-3.3	MPTP abs DR=6.32*;MPTP counter DR=<2.5*
Cc1cc(NC(=O)c2ccc3sc([C@@H]4O[C@H](CO)[C@H](O)[C@H](O)[C@H]4O)nc3c2)no1	nt	-0.2	nt	nt	nt	nt
c1ccc(-c2sc3ccccc3c2-c2ccc(OCCN3CCCCC3)cc2)cc1	-16.4	-0.3	nt	6.2	-12.2	nt
